Reference: ChEMBL document CHEMBL3091462 (J Nat Prod, 2013)
The source made the active and inactive calls. No cut-off for these calls is given here.

Tests used:
SW-620 [1] = assay: Cell cycle arrest in human SW620 cells assessed as accumulation at G2/M phase at 2 uM after 48 hrs using propidium iodide staining by flow cytometry (reference value: 9.1 +/- 0.3%); format: functional
HCT-116 [2] = assay: Cell cycle arrest in human HCT116 cells assessed as accumulation at G0/G1 phase at 10 uM after 48 hrs using propidium iodide staining by flow cytometry (reference value: 56.7 +/- 1.9%); format: functional
SW-620 [3] = assay: Cytotoxicity against human SW620 cells at 0.5 to 10 uM; format: functional, cell-based; conditions: TDE = time-dependent effect
In short: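 SW-620 cells seeded at 10^5 per well in RPMI 1640 + 10% FBS at 37 °C, then treated when subconfluent with 0–10 μM for 48 h (or 10 μM for 24–72 h). Ethanol vehicle, at most 0.01% v/v final. Cells trypsinized and counted on a hemocytometer. Result given as % of control, means ± SD of three experiments in triplicate.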

HCT-116 [4] = assay: Decrease of cyclin E expression in human HCT116 cells after 24 hrs by immunoblotting; format: functional, cell-based
In short: (§1)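 HCT-116 or SW-620 cells exposed to 0–10 μM for 24 h. Cells lysed in Tris/NaCl/EDTA/1% Triton X-100 buffer with protease and phosphatase inhibitors at 4 °C, protein measured by BCA. Lysates run on 10–12.5% SDS-PAGE and immunoblotted, ECL detection. Cdk2, cyclin A and cyclin E antibodies used at 1:500; β-actin as loading control.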

SW-620 [5] = assay: Cytotoxicity against human SW620 cells assessed as cell growth inhibition at 10 uM after 48 hrs; format: functional; conditions: SW-620, 48 h, read-out: GI
In short: (§2)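 Cells seeded at 10^5 per well in RPMI 1640/10% FBS at 37 °C. Subconfluent cells exposed to 0, 0.1, 0.5, 1, 2, 5 or 10 μM for 48 h, or to 10 μM for 24, 48 and 72 h; ethanol vehicle, at most 0.01% v/v final. Cells trypsinized and counted by hemocytometer. Viability as % of control, means ± SD, three experiments in triplicate.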

SW-620 [6] = assay: Cell cycle arrest in human SW620 cells assessed as accumulation at G0/G1 phase at 10 uM after 48 hrs using propidium iodide staining by flow cytometry (reference value: 47.8 +/- 1.2%); format: functional
SW-620 [7] = assay: Decrease of cyclin E expression in human SW620 cells after 24 hrs by immunoblotting; format: functional, cell-based; in short: as §1
SW-620 [8] = assay: Cytotoxicity against human SW620 cells assessed as cell viability at 10 uM after 48 to 72 hrs; format: functional, cell-based; in short: as §2
HCT-116 [9] = assay: Cytotoxicity against human HCT116 cells assessed as cell viability at 10 uM after 48 to 72 hrs; format: functional, cell-based; in short: as §2
SW-620 [10] = assay: Cell cycle arrest in human SW620 cells assessed as accumulation at G0/G1 phase at 5 uM after 48 hrs using propidium iodide staining by flow cytometry (reference value: 47.8 +/- 1.2%); format: functional
SW-620 [11] = assay: Cell cycle arrest in human SW620 cells assessed as accumulation at S phase at 5 uM after 48 hrs using propidium iodide staining by flow cytometry (reference value: 43.1 +/- 1%); format: functional
HCT-116 [12] = assay: Cell cycle arrest in human HCT116 cells assessed as accumulation at S phase at 5 uM after 48 hrs using propidium iodide staining by flow cytometry (reference value: 36.3 +/- 1.7%); format: functional
SW-620 [13] = assay: Decrease of cyclin A expression in human SW620 cells after 24 hrs by immunoblotting; format: functional, cell-based; in short: as §1
HCT-116 [14] = assay: Increase of p21 expression in human HCT116 cells at 0.1 to 10 uM after 24 hrs by immunoblotting; format: functional, cell-based
In short: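 HCT-116 or SW-620 cells treated with 0–10 μM for 24 h. Lysates probed for p21 by SDS-PAGE immunoblotting with ECL detection; β-actin as loading control.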

SW-620 [15] = assay: Cell cycle arrest in human SW620 cells assessed as accumulation at G0/G1 phase at 2 uM after 48 hrs using propidium iodide staining by flow cytometry (reference value: 47.8 +/- 1.2%); format: functional
SW-620 [16] = assay: Cell cycle arrest in human SW620 cells assessed as accumulation at G0/G1 phase at 0.5 uM after 48 hrs using propidium iodide staining by flow cytometry (reference value: 47.8 +/- 1.2%); format: functional
HCT-116 [17] = assay: Antitumor activity against human HCT116 cells xenografted in BALB/c-nude mouse assessed as reduction of tumor weight at 100 mg/kg, po administered every other day from day 2 to 21 (reference value: 469 mg); format: functional
In short: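 Male BALB/c-nude mice; 2 × 10^6 tumour cells in 0.2 mL PBS injected intradermally into the flank on day 0, n = 10 per group. Oral dosing every other day for 3 weeks, starting 2 days after inoculation. Caliper tumour volume = (width)2 × length/2, measured periodically. Tumours excised and weighed at day 21. Means ± SE.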

HCT-116 [18] = assay: Cell cycle arrest in human HCT116 cells assessed as accumulation at G0/G1 phase at 0.1 uM after 48 hrs using propidium iodide staining by flow cytometry (reference value: 56.7 +/- 1.9%); format: functional
SW-620 [19] = assay: Cell cycle arrest in human SW620 cells assessed as accumulation at G2/M phase at 1 uM after 48 hrs using propidium iodide staining by flow cytometry (reference value: 9.1 +/- 0.3%); format: functional
HCT-116 [20] = assay: Decrease of Cdk2 expression in human HCT116 cells after 24 hrs by immunoblotting; format: functional, cell-based; in short: as §1
SW-620 [21] = assay: Cytotoxicity against human SW620 cells assessed as cell death at 2 uM after 48 hrs; format: functional, cell-based; in short: as §2
HCT-116 [22] = assay: Cell cycle arrest in human HCT116 cells assessed as accumulation at G2/M phase at 1 uM after 48 hrs using propidium iodide staining by flow cytometry (reference value: 7.1 +/- 0.3%); format: functional
HCT-116 [23] = assay: Cell cycle arrest in human HCT116 cells assessed as accumulation at G0/G1 phase at 5 uM after 48 hrs using propidium iodide staining by flow cytometry (reference value: 56.7 +/- 1.9%); format: functional
SW-620 [24] = assay: Cell cycle arrest in human SW620 cells assessed as accumulation at G2/M phase at 5 uM after 48 hrs using propidium iodide staining by flow cytometry (reference value: 9.1 +/- 0.3%); format: functional
SW-620 [25] = assay: Cell cycle arrest in human SW620 cells assessed as accumulation at S phase at 1 uM after 48 hrs using propidium iodide staining by flow cytometry (reference value: 43.1 +/- 1%); format: functional
HCT-116 [26] = assay: Cytotoxicity against human HCT116 cells assessed as cell viability at 0.1 to 2 uM after 24 to 72 hrs; format: functional, cell-based; in short: as §2
HCT-116 [27] = assay: Cell cycle arrest in human HCT116 cells assessed as accumulation at G2/M phase at 10 uM after 48 hrs using propidium iodide staining by flow cytometry (reference value: 7.1 +/- 0.3%); format: functional
SW-620 [28] = assay: Induction of apoptosis in human SW620 cells expressing p21 siRNA assessed as increase of expression of cleaved caspase-9 and caspase-3 at 10 uM after 24 hrs by immunoblotting; format: functional, cell-based
In short: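 Cells transfected with 100 nM scrambled or p21 siRNA for 4 h, then grown 24 h in complete medium and treated with 10 μM for 24 h. p21, caspase-9/-3 and cleaved forms analysed by 15% SDS-PAGE immunoblot with densitometry. Means ± SD, three experiments in triplicate.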

SW-620 [29] = assay: Effect on p27 expression in p53 deficient human SW620 cells at 0.5 to 10 uM after 24 hrs by immunoblotting; format: functional, cell-based

For `CC(C)c1cccc(=O)c(O)c1` [HINOKITIOL], which Activity (SW-620 [1]) is on record?
The Activity was 4.5%.

And the Activity (HCT-116 [2])?
The Activity was 38.8%.

And the Activity (SW-620 [3])?
Its Activity is “tde”.

And the Activity (HCT-116 [4])?
The Activity was “Dose-dependent effect”.

What about the inhibition of growth at 10 µM (SW-620 [5]) of the same compound?
Its inhibition of growth at 10 µM is 63%.

What about the Activity (SW-620 [6]) of the same compound?
The Activity was 11.5%.

And the Activity (SW-620 [7])?
Its Activity is “Dose-dependent effect”.

What about the Activity (SW-620 [8]) of the same compound?
Its Activity is “Active”.

And the Activity (HCT-116 [9])?
Its Activity is “Active”.

And the Activity (SW-620 [10])?
Its Activity is 40.8%.

What about the Activity (SW-620 [11]) of the same compound?
Its Activity is 51.9%.

What about the Activity (HCT-116 [12]) of the same compound?
The Activity was 43.5%.

And the Activity (SW-620 [13])?
Its Activity is “Dose-dependent effect”.

And the Activity (HCT-116 [14])?
The Activity was “Active”.

What about the Activity (SW-620 [15]) of the same compound?
Its Activity is 43.1%.

What about the Activity (SW-620 [16]) of the same compound?
Its Activity is 48.3%.

What about the Activity (HCT-116 [17]) of the same compound?
The Activity was 245 mg.

And the Activity (HCT-116 [18])?
Its Activity is 58.1%.

What about the Activity (SW-620 [19]) of the same compound?
Its Activity is 6.8%.

And the Activity (HCT-116 [20])?
The Activity was “Dose-dependent effect”.

What about the Activity (SW-620 [21]) of the same compound?
The Activity was “Active”.

What about the Activity (HCT-116 [22]) of the same compound?
The Activity was 7.7%.

And the Activity (HCT-116 [23])?
Its Activity is 44.6%.

And the Activity (SW-620 [24])?
The Activity was 7.2%.

And the Activity (SW-620 [25])?
Its Activity is 47.7%.

And the Activity (HCT-116 [26])?
The Activity was “Active”.

And the Activity (HCT-116 [27])?
Its Activity is 7.4%.

What about the Activity (SW-620 [28]) of the same compound?
The Activity was “inactive”.

What about the Activity (SW-620 [29]) of the same compound?
The Activity was “inactive”.
